Assay: Inhibition of human IgG-FcRn interaction by competition ELISA
Procedure, shortened: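 Competition ELISA: test compounds at various concentrations mixed with 3 nM human IgG, then incubated on plates coated with soluble human FcRn. Inhibition of hIgG binding to shFcRn measured; IC50 reported in µM.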

IC50 [µM] | Structure (SMILES)
> 500 | COc1cccc(CNC(=O)C(C#N)c2nc3ccccc3nc2N2CCN(C)CC2)c1 (stereo not given)
> 500 | COc1cccc(CNC(=O)C(C#N)c2nc3ccccc3nc2N2CCCN(C)CC2)c1 (stereo not given)
250 | COc1ccc(CNC(=O)C(C#N)c2nc3ccccc3nc2N2CCCCCC2)cc1OC (stereo not given)
> 500 | CCCCNC(=O)C(C#N)c1nc2ccccc2nc1N1CCCCCC1 (stereo not given)
40 | COc1ccc([C@H](C)NC(=O)C(C#N)c2nc3ccccc3nc2N2CCCCCC2)cc1 (stereo not given in full)
> 500 | COc1cccc(CNC(=O)C(C#N)c2nc3ccccc3nc2NCc2ccccc2)c1 (stereo not given)
> 500 | COc1cccc(CNC(=O)C(C#N)c2nc3ccccc3nc2Sc2ccccc2)c1 (stereo not given)
> 500 | COc1cccc(CNC(=O)C(C#N)c2nc3ccccc3nc2N2CCCN(C(C)=O)CC2)c1 (stereo not given)
> 500 | COc1cccc(CNC(=O)C(C#N)c2nc3ccccc3nc2N2CCCNCC2)c1 (stereo not given)
> 500 | COc1cccc(CNC(=O)C(C#N)c2nc3ccc(C(=O)NCc4cccnc4)cc3nc2N2CCCCCC2)c1 (stereo not given)
> 500 | N#CC(C(=O)NCc1ccc(O)cc1)c1nc2ccccc2nc1N1CCCCCC1 (stereo not given)
400 | N#CC(C(=O)NCc1cccc(OCCN2CCOCC2)c1)c1nc2ccccc2nc1N1CCCCCC1 (stereo not given)
> 1000 | N#CC(C(=O)NCc1ccco1)c1nc2ccccc2nc1N1CCCCCC1 (stereo not given)
> 500 | COc1cccc(CNC(=O)C(C#N)c2nc3ccccc3nc2N2CCOCC2)c1 (stereo not given)
120 | COCCNC(=O)C(C#N)c1nc2ccccc2nc1N1CCCCCC1 (stereo not given)
40 | COc1ccc([C@@H](C)NC(=O)C(C#N)c2nc3ccccc3nc2N2CCCCCC2)cc1 (stereo not given in full)
40 | N#CC(C(=O)NCc1cccc(-c2nccs2)c1)c1nc2ccccc2nc1N1CCCCCC1 (stereo not given)
200 | CN(C)CCCOc1cccc(CNC(=O)C(C#N)c2nc3ccccc3nc2N2CCCCCC2)c1 (stereo not given)
> 500 | COc1cccc(CNC(=O)C(C#N)c2nc3ccccc3nc2NC2CC3CCC2C3)c1 (stereo not given)
> 500 | COc1cccc(CNC(=O)C(C#N)c2nc3ccccc3nc2N2CCCCC2)c1 (stereo not given)
50 | COc1ccc(CNC(=O)C(C#N)c2nc3ccccc3nc2N2CCCCCC2)cc1 (stereo not given)
10 | COc1cccc(CNC(=O)C(C#N)c2nc3ccccc3nc2N2CCCCCC2)c1 (stereo not given)
400 | COc1cccc(CNC(=O)C(C#N)c2nc3ccc(C(=O)NCCCN(C)C)cc3nc2N2CCCCCC2)c1 (stereo not given)
30 | COc1cccc(CNC(=O)C(C#N)c2nc3cc(Cl)c(Cl)cc3nc2N2CCCCCC2)c1 (stereo not given)
40 | N#Cc1ccc(CNC(=O)C(C#N)c2nc3ccccc3nc2N2CCCCCC2)cc1 (stereo not given)
> 500 | N#CC(C(=O)NCCc1ccc(N)cc1)c1nc2ccccc2nc1N1CCCCCC1 (stereo not given)
150 | N#CC(C(=O)NCc1cccc(F)c1)c1nc2ccccc2nc1N1CCCCCC1 (stereo not given)
> 500 | CN(C)c1ccc(CNC(=O)C(C#N)c2nc3ccccc3nc2N2CCCCCC2)cc1 (stereo not given)

IC50 [µM] | Structure (SMILES)
> 500 | N#CC(C(=O)NCc1ccccc1)c1nc2ccccc2nc1N1CCCCCC1 (stereo not given)
120 | COc1ccc(CCNC(=O)C(C#N)c2nc3ccccc3nc2N2CCCCCC2)cc1 (stereo not given)
500 | COc1cccc(CNC(=O)C(C#N)c2nc3ccc([N+](=O)[O-])cc3nc2N2CCCCCC2)c1 (stereo not given)
> 500 | COc1cccc(CNC(=O)C(C#N)c2nc3ccc(C(=O)Nc4ccccc4)cc3nc2N2CCCCCC2)c1 (stereo not given)
> 1000 | N#CC(C(=O)NCc1ccccn1)c1nc2ccccc2nc1N1CCCCCC1 (stereo not given)
> 500 | COc1cccc(CNC(=O)C(C#N)c2nc3ccc(C(=O)NCCc4cccnc4)cc3nc2N2CCCCCC2)c1 (stereo not given)
> 500 | COc1cccc(CNC(=O)C(C#N)c2nc3ccccc3nc2NC2CCCCCC2)c1 (stereo not given)
> 500 | COc1cccc(CNC(=O)C(C#N)c2nc3ccccc3nc2N2CCCOCC2)c1 (stereo not given)
> 500 | N#CC(C(=O)NCC1CCCCC1)c1nc2ccccc2nc1N1CCCCCC1 (stereo not given)
6 | COc1cccc(CNC(=O)C(C#N)c2nc3ccccc3nc2N2CCCCCCC2)c1 (stereo not given)
> 500 | COc1cccc(CNC(=O)C(C#N)c2nc3cc(OC)ccc3nc2N2CCCCCC2)c1 (stereo not given)
> 1000 | N#CC(C(=O)NCc1cccs1)c1nc2ccccc2nc1N1CCCCCC1 (stereo not given)
> 500 | N#CC(C(=O)NCc1ccc(OCCN2CCOCC2)cc1)c1nc2ccccc2nc1N1CCCCCC1 (stereo not given)
> 250 | C=CCCNC(=O)C(C#N)c1nc2ccccc2nc1N1CCCCCC1 (stereo not given)
80 | N#CC(C(=O)NCc1cccc(OC(F)(F)F)c1)c1nc2ccccc2nc1N1CCCCCC1 (stereo not given)
100 | COc1cccc(CNC(=O)C(C#N)c2nc3ccc(C#N)cc3nc2N2CCCCCC2)c1 (stereo not given)
2 | COc1ccc(C(CN2CCOCC2)NC(=O)C(C#N)c2nc3ccccc3nc2N2CCCCCC2)cc1 (stereo not given)
> 500 | COc1cccc(CNC(=O)C(C#N)c2nc3ccccc3nc2N2CCCC3CCCCC32)c1 (stereo not given)
> 150 | COCCCNC(=O)C(C#N)c1nc2ccccc2nc1N1CCCCCC1 (stereo not given)
> 500 | COc1cccc(CNC(=O)C(C#N)c2nc3ccccc3nc2N2CCCN(CCO)CC2)c1 (stereo not given)
100 | N#CC(C(=O)NCc1cccc(Cl)c1)c1nc2ccccc2nc1N1CCCCCC1 (stereo not given)
> 500 | COc1cccc(CNC(=O)C(C#N)c2nc3ccccc3nc2N2CCCN(C(=O)OCc3ccccc3)CC2)c1 (stereo not given)
200 | Cc1cncc(Oc2cccc(CNC(=O)C(C#N)c3nc4ccccc4nc3N3CCCCCC3)c2)n1 (stereo not given)
> 1000 | N#CC(C(=O)NCc1cccnc1)c1nc2ccccc2nc1N1CCCCCC1 (stereo not given)
> 500 | COc1cccc(CNC(=O)C(C#N)c2nc3ccccc3nc2Nc2ccccc2)c1 (stereo not given)
100 | COc1cccc(CCNC(=O)C(C#N)c2nc3ccccc3nc2N2CCCCCC2)c1 (stereo not given)
150 | COc1ccccc1CNC(=O)C(C#N)c1nc2ccccc2nc1N1CCCCCC1 (stereo not given)
